Results from ChEMBL document CHEMBL1155242, “Radiolabeled 5-iodo-3'-O-(17beta-succinyl-5alpha-androstan-3-one)-2'-deoxyuridine and its 5'-monophosphate for imaging and therapy of androgen receptor-positive cancers: synthesis and biological evaluation” (J Med Chem, 2009).

Experiments:
[1] = Ratio of drug level in tumor to kidney in athymic NCr mouse xenografted with human OVCAR-3 cells at 180 uCi, ip administered 9 days after tumor implantation as six fractionated doses every 4 days measured after 48 hrs by gamma counting; format: ADME, organism-based; conditions: in vivo
[2] = Ratio of drug level in tumor to kidney in athymic NCr mouse xenografted with human OVCAR-3 cells at 180 uCi, ip administered 9 days after tumor implantation as six fractionated doses every 4 days measured after 1.5 hrs by gamma counting; format: ADME, organism-based; conditions: in vivo
[3] = biological target: T1, Sex hormone-binding globulin (Oryctolagus cuniculus, UniProt P15196); experiment: Binding affinity to rabbit sex hormone binding globulin assessed as intact compound remaining at 10 to 20 uCi/mL after 60 mins by size-exclusion HPLC analysis; format: ADME; conditions: read-out: Stability
T1 sequence (P15196 whole entry): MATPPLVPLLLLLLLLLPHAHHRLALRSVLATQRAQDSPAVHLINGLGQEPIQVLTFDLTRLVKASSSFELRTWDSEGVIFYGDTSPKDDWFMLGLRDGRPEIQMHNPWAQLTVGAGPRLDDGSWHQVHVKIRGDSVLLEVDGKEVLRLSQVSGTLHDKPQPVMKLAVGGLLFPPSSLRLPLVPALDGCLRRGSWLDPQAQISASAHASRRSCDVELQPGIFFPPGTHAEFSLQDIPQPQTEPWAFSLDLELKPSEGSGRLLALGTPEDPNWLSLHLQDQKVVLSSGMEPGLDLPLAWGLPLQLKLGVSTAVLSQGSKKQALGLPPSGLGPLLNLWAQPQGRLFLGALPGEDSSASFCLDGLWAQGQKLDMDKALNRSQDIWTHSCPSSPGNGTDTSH
In short: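 Radioligand incubated 60 min in rabbit serum; size-exclusion HPLC as for SHBG binding (phosphate/Na2SO4 pH 6.8, then CH3CN gradient) for SHBG-bound peak, with extracts run on C18 for intact compound.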

[4] = Biodistribution in nonadherent tumors in stomach of athymic NCr mouse xenografted with human OVCAR-3 cells at 45 uCi, ip after 72 hrs by gamma counting; format: ADME, organism-based; conditions: in vivo
In short: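 Athymic NCr-nu/nu mice with ip OVCAR-3; 45 μCi given ip without prior SSKI. Whole-body planar imaging at 72 h with region-of-interest analysis as percent of whole-body activity; peritoneal lavage cells and ascites counted.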

LNCaP = experiment: Cellular uptake in proliferating human LNCAP cells expressing androgen receptor assessed as [125I]UdR retention per cell at 1 to 4 uCi/mL after 24 hrs by gamma counting; format: ADME, cell-based
In short: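 Proliferating LNCaP monolayers exposed 24 h to a range of radioligand concentrations; whole-cell uptake measured.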

OVCAR-3 [5] = experiment: Antitumor activity against human OVCAR-3 cells xenografted in athymic NCr mouse assessed as reduction of tumor size in peritoneum at 180 uCi, ip administered 9 days after tumor implantation as six fractionated doses every 4 days measured after 2 weeks of last dose by gamma counting; format: functional; parameters: scale not given: the % may be the effect or the level left
In short: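 OVCAR-3 ip xenografts in athymic mice; six fractionated ip doses every 4 days, total 180 μCi/mouse, with PBS or vehicle ip controls. Nonadherent tumor cells recovered by peritoneal lavage at necropsy, counted and pellet-weighed.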

[6] = Chemical stability in RPMI-1640 serum-free medium assessed as intact compound remaining at 12.2 uCi up to 6 hrs by HPLC analysis; format: physicochemical; conditions: read-out: Stability
OVCAR-3 [7] = experiment: Cellular uptake in human OVCAR-3 cells xenografted in athymic NCr mouse assessed as [125I]UdR retention per cell at an average 39.5 uCi/dose, ip administered 9 days after tumor implantation as six fractionated doses every 4 days measured after 2 weeks of last dose by gamma counting; format: ADME, organism-based; conditions: in vivo, 336 h
In short: (§1)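 OVCAR-3-bearing and healthy athymic mice given fractionated ip doses on the six-dose every-4-days schedule; tissues, tumor and lavaged cells γ-counted at necropsy, %ID/g; DNA-bound 125I in cells measured as cpm/cell.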

[8] = biological target: T2, Sex hormone-binding globulin (Homo sapiens, UniProt P04278); experiment: Binding affinity to human sex hormone binding globulin at 10 to 20 uCi/mL after 60 mins by instant thin layer chromatography; format: ADME; conditions: 1 h
T2 sequence (P04278 whole entry): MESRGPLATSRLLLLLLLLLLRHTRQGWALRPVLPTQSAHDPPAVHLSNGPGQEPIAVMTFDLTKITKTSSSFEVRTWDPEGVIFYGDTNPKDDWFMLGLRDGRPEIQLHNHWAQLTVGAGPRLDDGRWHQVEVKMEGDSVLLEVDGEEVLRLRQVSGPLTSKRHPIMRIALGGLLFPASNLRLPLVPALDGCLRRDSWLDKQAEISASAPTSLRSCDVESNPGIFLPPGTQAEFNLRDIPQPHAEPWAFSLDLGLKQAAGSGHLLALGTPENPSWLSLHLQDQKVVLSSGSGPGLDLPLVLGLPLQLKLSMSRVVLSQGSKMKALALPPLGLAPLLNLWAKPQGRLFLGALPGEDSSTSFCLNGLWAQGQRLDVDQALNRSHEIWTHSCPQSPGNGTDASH

[9] = biological target: T2, Sex hormone-binding globulin; experiment: Binding affinity to human sex hormone binding globulin assessed as intact compound remaining at 10 to 20 uCi/mL after 60 mins by instant thin layer chromatography; format: ADME; conditions: read-out: Stability
[10] = Biodistribution in peritoneum of athymic NCr mouse xenografted with human OVCAR-3 cells at 1.12 uCi, ip after 24 hrs by gamma counting; format: ADME, organism-based; conditions: in vivo
[11] = Ratio of drug level in tumor to kidney in athymic NCr mouse xenografted with human OVCAR-3 cells at 180 uCi, ip administered 9 days after tumor implantation as six fractionated doses every 4 days measured after 72 hrs by gamma counting; format: ADME, organism-based; conditions: in vivo
Serum = experiment: Stability in human serum assessed as half life at 10 to 20 uCi/mL by size-exclusion HPLC analysis; format: ADME, cell-free
In short: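 The compound was incubated with rabbit or human serum at ambient temperature, and aliquots were taken at 1, 5 and 24 h. Aliquots were run on size-exclusion HPLC (TSK3000; 0.1 M potassium phosphate/0.1 M Na2SO4, pH 6.8, then an acetonitrile gradient). Extracts were run on C18 reversed-phase HPLC (water/acetonitrile with 0.07% TFA). Half-lives came from a monoexponential fit.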

[12] = Ratio of drug level in tumor to uterus in athymic NCr mouse xenografted with human OVCAR-3 cells at 180 uCi, ip administered 9 days after tumor implantation as six fractionated doses every 4 days measured after 48 hrs by gamma counting; format: ADME, organism-based; conditions: in vivo
[13] = Ratio of drug level in tumor to liver in athymic NCr mouse xenografted with human OVCAR-3 cells at 180 uCi, ip administered 9 days after tumor implantation as six fractionated doses every 4 days measured after 1.5 hrs by gamma counting; format: ADME, organism-based; conditions: in vivo
OVCAR-3 [14] = experiment: Antitumor activity against human OVCAR-3 cells xenografted in athymic NCr mouse assessed as tumor burden in peritoneum at 0.25 mCi, ip administered 31 days after tumor implantation as single bolus dose measured 55 days after implantation by gamma counting in presence of SHBG (Rvb= 4.1 +/- 0.6 g); format: functional
[15] = Chemical stability in phosphate buffer saline by HPLC analysis; format: physicochemical
Kidney = experiment: Biodistribution in kidney of athymic NCr mouse xenografted with human OVCAR-3 cells assessed per gram of tissue at an average 39.5 uCi/dose, ip administered 9 days after tumor implantation as six fractionated doses every 4 days measured after 2 weeks of last dose by gamma counting; format: ADME, organism-based; conditions: in vivo, 336 h; in short: as §1

| Structure (SMILES) | Ratio [1] | Ratio [2] | remaining at 1 h [3] [%] | Drug uptake [4] [%] | Bmax (LNCaP) [×10⁻⁶ pmol] | Activity (OVCAR-3 [5]) [%] | remaining at 6 h, 12.2 uCi [6] [%] | Drug uptake (OVCAR-3 [7]) [cpm] | Activity [8] | remaining at 1 h [9] [%] | Drug uptake [10] [%] | Ratio [11] | t1/2 (Serum) [h] | Ratio [12] | Ratio [13] | Activity (OVCAR-3 [14]) [g] | Stability [15] | Drug uptake (Kidney) [%ID] |
| --- | --- | --- | --- | --- | --- | --- | --- | --- | --- | --- | --- | --- | --- | --- | --- | --- | --- | --- |
| C[C@]12CCC(=O)C[C@@H]1CC[C@@H]1[C@@H]2CC[C@]2(C)[C@@H](OC(=O)CCC(=O)O[C@H]3C[C@H](n4cc([125I])c(=O)[nH]c4=O)O[C@@H]3CO)CC[C@@H]12 | 61.8 | 0.9 | > 84 | 3.4 | 1.4 | 70 | 90 | 0.0124 | Active | > 91 | > 95 | 31.9 | 14.7 | 16.6 | 1.4 |  |  |  |
| C[C@]12CCC(=O)C[C@@H]1CC[C@@H]1[C@@H]2CC[C@]2(C)[C@@H](OC(=O)CCC(=O)O[C@H]3C[C@H](n4cc([125I])c(=O)[nH]c4=O)O[C@@H]3COP(=O)(O)O)CC[C@@H]12 |  |  |  |  |  |  |  |  |  |  |  |  |  |  |  | 3.1 | Stable | 0.013 |
